Measurements from different studies.
pIC50: −log10 of the molar value. Converted amounts (≈) assume the structure as drawn.

SMILES	target or system	assay	system	setting	measurement	result
NCCC(=O)Nc1ccc(/N=c2\cc(-c3ccc4c(c3)OCO4)oc3ccccc23)cc1	MDA-MB-468	cell growth or viability, CCK-8		1 µM	inhibition	6.16%
CN(C)CCNC(=O)c1ccc(-c2nc3ccc4[nH]ncc4c3c3c2CCCCC3)c(F)c1	MV4-11	cell growth or viability, resazurin		72 h	GI50	11 nM
OCc1ccc(-c2nn(Cc3ccc(F)cc3)c3ccccc23)o1	RBE	cell growth or viability, ATP luminescence		46 µM, 72 h	inhibition	66%
NCCC(=O)Nc1ccccc1/N=c1\cc(-c2ccc3nc(N)oc3c2)oc2ccc(O)cc12	MDA-MB-468	cell growth or viability, CCK-8		1 µM	inhibition	40.2%
COCCNC(=O)c1ccc(-c2nc3ccc4[nH]ncc4c3c3c2CCCC3)cc1	MV4-11	cell growth or viability, resazurin		72 h	GI50	400 nM
CC1(C)S[C@@H]2[C@H](NC(=O)[C@H](N)c3ccccc3)C(=O)N2[C@H]1C(=O)O	Micrococcus luteus	microbial growth, broth dilution	ATCC4698		MIC	1.35 µM (≈ 0.472 µg/mL)
CCN(Cc1ccc(F)cc1)c1ccc(CO)c(Cl)c1	RBE	cell growth or viability, ATP luminescence		46 µM, 72 h	inhibition	53%
CCCS(=O)(=O)Oc1ccc(C=NNC(=O)CSc2nc3c(C)cccc3c(=O)n2-c2ccccc2)cc1	Staphylococcus aureus	microbial growth, well diffusion	MRSA	20 µg/mL	inhibition zone	2 mm
OCc1ccc(-c2nn(Cc3ccncc3)c3cccnc23)o1	RBE	cell growth or viability, ATP luminescence			pIC50	5.06
N[C@@H](CO)C(=O)Nc1ccccc1/N=c1\cc(-c2ccc3c(c2)OCO3)oc2ccccc12	MDA-MB-468	cell growth or viability, CCK-8		1 µM	inhibition	7.66%
CN(C)CCNC(=O)c1ccc(-c2nc3ccc4[nH]ncc4c3c3c2CC3)cc1	MV4-11	cell growth or viability, resazurin		72 h	GI50	1300 nM
OCc1ccc(-c2nn(Cc3cccc(Cl)c3)c3ccccc23)o1	RBE	cell growth or viability, ATP luminescence		46 µM, 72 h	inhibition	75%
CN(C)CCNC(=O)c1ccc(-c2nc3ccc4[nH]ncc4c3c3c2CCCCC3)nc1	MV4-11	cell growth or viability, resazurin		72 h	GI50	236 nM
C[C@H](N)C(=O)Nc1ccccc1/N=c1\cc(-c2ccc3c(c2)OCCO3)oc2c(N)cccc12	MDA-MB-468	cell growth or viability, CCK-8		1 µM	inhibition	2.63%
